According to ChEMBL document CHEMBL4680142, “Thiazolidine-2,4-dione-based irreversible allosteric IKK-β kinase inhibitors: Optimization into in vivo active anti-inflammatory agents” (Eur J Med Chem, 2020):

How the values were obtained:
[1] = target: T1, Inhibitor of nuclear factor kappa-B kinase subunit beta (Homo sapiens) (UniProt O14920); experiment: Allosteric inhibition of IKKbeta (unknown origin) at 0.001 to 30 uM using 5FAM-GRHDSGLDSMK-NH2 as substrate incubated for 10 mins followed by substrate addition and measured after 60 mins by TR-FRET assay relative to control; conditions: filed as negative allosteric modulator, dose 0.001-30 µM, time 70.0 min
T1 sequence (whole entry): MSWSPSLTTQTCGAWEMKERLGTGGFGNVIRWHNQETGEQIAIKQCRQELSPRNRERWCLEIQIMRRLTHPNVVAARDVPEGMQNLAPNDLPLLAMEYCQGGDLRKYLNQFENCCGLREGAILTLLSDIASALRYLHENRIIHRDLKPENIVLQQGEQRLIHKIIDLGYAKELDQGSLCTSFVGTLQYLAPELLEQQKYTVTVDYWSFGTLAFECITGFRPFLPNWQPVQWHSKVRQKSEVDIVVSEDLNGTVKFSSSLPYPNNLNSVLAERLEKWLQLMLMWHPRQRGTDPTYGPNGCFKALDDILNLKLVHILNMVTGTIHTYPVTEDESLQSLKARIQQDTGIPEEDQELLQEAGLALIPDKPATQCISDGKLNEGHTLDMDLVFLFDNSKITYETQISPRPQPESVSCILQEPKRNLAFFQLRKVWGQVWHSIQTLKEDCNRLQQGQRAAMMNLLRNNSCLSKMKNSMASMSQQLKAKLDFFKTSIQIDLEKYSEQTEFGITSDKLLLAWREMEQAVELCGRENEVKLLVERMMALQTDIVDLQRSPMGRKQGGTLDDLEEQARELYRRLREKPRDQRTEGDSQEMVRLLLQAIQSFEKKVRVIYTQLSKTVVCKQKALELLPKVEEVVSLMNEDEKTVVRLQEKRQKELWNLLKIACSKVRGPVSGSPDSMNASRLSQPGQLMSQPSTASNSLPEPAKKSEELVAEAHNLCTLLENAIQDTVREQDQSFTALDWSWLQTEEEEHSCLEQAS
In short: (§1)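 IKK2 (0.5 µg/mL) in 10 mM Tris-HCl pH 7.2, 10 mM MgCl2, 0.05% NaN3, 1 mM DTT, 0.01% Tween-20, room temperature. Compound (30 to 0.001 µM, ten roughly three-fold dilutions) preincubated 10 min with enzyme. Reaction started with 1 µM 5FAM-IκBα peptide and 3 µM ATP, run 0, 20, 40 or 60 min. IMAP binding reagent/terbium donor detection, TR-FRET read at 495/520 nm. Kobs fitted against concentration by nonlinear regression.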

[2] = target: T2, Inhibitor of nuclear factor kappa-B kinase subunit beta (Homo sapiens, UniProt O14920); experiment: Allosteric inhibition of IKKbeta (unknown origin) using 5FAM-GRHDSGLDSMK-NH2 as substrate incubated for 10 mins followed by substrate addition and measured after 20 mins by TR-FRET assay
T2 sequence (O14920 whole entry): T1 sequence (whole entry)
In short: (§2)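 Kinetic IMAP TR-FRET run with 0.5 µg/mL IKK2 in 10 mM Tris-HCl pH 7.2, 10 mM MgCl2, 0.05% NaN3, 1 mM DTT, 0.01% Tween-20. Compound (ten doses, 30 to 0.001 µM) pre-incubated with enzyme 10 min, then 1 µM IκBα-derived substrate and 3 µM ATP added. Room temperature. Reactions run 0, 20, 40 or 60 min. Ten-point curves fitted by nonlinear regression.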

[3] = Effect on NO production in non-stimulated mouse RAW264.7 cells at 10 uM after 24 hrs by Griess reagent based assay; conditions: raw264.7, 24 h
RAW264.7 [4] = experiment: Antiinflammatory activity against mouse RAW264.7 cells assessed as reduction in LPS-induced PGE2 production at 10 uM incubated for 1 hr followed by LPS stimulation and measured after 24 hrs by ELISA (reference value: 33.64 ng/ml); type: functional; conditions: time 25 hrs
In short: (§3)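 RAW 264.7 cells (DMEM, 10% FBS, 37 °C, 5% CO2) plated at 2×10^5 cells/mL and left overnight. Compounds (0.1, 1, 10 µM) or NS-398 given for 1 h, then LPS 10 ng/mL for 24 h. Culture medium assayed by ELISA: competitive colorimetric for PGE2/TNF-α, mouse DuoSet for TNF-α/IL-6. IC50 is the concentration lowering the mediator to 50%.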

RAW264.7 [5] = experiment: Antiinflammatory activity against mouse RAW264.7 cells assessed as reduction in LPS-induced IL-6 level incubated for 1 hr followed by LPS stimulation and measured after 24 hrs by ELISA; type: functional, cell-based; in short: as §3
[6] = target: T1, Inhibitor of nuclear factor kappa-B kinase subunit beta (Homo sapiens); experiment: Allosteric inhibition of IKKbeta (unknown origin) at 0.001 to 30 uM using 5FAM-GRHDSGLDSMK-NH2 as substrate incubated for 10 mins followed by substrate addition and measured after 40 mins by TR-FRET assay relative to control; conditions: filed as negative allosteric modulator, dose 0.001-30 µM, time 50.0 min; in short: as §1
RAW264.7 [7] = experiment: Antiinflammatory activity against mouse RAW264.7 cells assessed as reduction in LPS-induced NO level incubated for 1 hr followed by LPS stimulation and measured after 24 hrs by Griess reagent based assay; type: functional, cell-based
In short: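 RAW 264.7 cells in 24-well plates received compounds (0.1, 1, 10 µM) or L-NIL 40 µM positive control, then LPS 1 µg/mL for 24 h. Nitrite in the medium measured by Griess reaction as an NO surrogate. Values referenced to levels before and after LPS stimulation.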

[8] = target: T2, Inhibitor of nuclear factor kappa-B kinase subunit beta; experiment: Allosteric inhibition of IKKbeta (unknown origin) using 5FAM-GRHDSGLDSMK-NH2 as substrate incubated for 10 mins followed by substrate addition and measured after 40 mins by TR-FRET assay; in short: as §2
[9] = target: T2, Inhibitor of nuclear factor kappa-B kinase subunit beta; experiment: Allosteric inhibition of IKKbeta (unknown origin) using 5FAM-GRHDSGLDSMK-NH2 as substrate incubated for 10 mins followed by substrate addition and measured immediately by TR-FRET assay; in short: as §2
RAW264.7 [10] = experiment: Cytotoxicity against mouse RAW264.7 cells assessed as reduction in cell viability incubated for 24 hrs in presence of LPS by MTT assay; type: cell-based; conditions: RAW264.7, 24 h
In short: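 MTT viability in RAW 264.7 cells seeded at 1×10^5 cells/mL and incubated overnight. Compounds added with or without LPS (1 µg/mL) for 24 h. MTT for 4 h at 37 °C, formazan dissolved in DMSO, absorbance read at 540 nm. IC80 is the concentration reducing viability to 80% with LPS.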

[11] = Metabolic stability in rat plasma assessed as parent compound remaining at 1 uM measured upto 2 hrs by LC-MS/MS analysis; type: ADME, cell-free; conditions: read-out: Stabilty
In short: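 Rat plasma incubated with 1 µM compound at 37 °C for 0, 15, 30, 60 and 120 min. After separation, remaining compound quantified by LC-MS/MS as % remaining.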

[12] = Metabolic stability in human liver microsomes assessed as half life at 1 uM measured upto 1 hrs by LC-MS/MS analysis; type: ADME, Microsome
In short: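 Pooled human liver microsomes (0.5 mg/mL protein) with 1 µM compound at 37 °C. Reaction stopped at 0, 5, 15, 30 and 60 min and analysed by LC-MS/MS. Amount remaining expressed as % of initial concentration. Mibefradil run as reference.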

For `CN1CCN(CCCCCOc2cccc(N3C(=O)S/C(=C\c4ccc(Oc5ccc([N+](=O)[O-])cc5)cc4)C3=O)c2)CC1`, the inhibition [1] was -3.88%, the IC50 [2] was 245 nM and the Activity [3] was “Non-Toxic”. For the same compound, the Activity (RAW264.7 [4]) was 19.04 ng/mL, the IC50 (RAW264.7 [5]) was greater than 10000 nM and the inhibition [6] was -8.33%. For the same compound, the IC50 (RAW264.7 [7]) was greater than 10000 nM, the IC50 [8] was 219 nM and the IC50 [9] was 347 nM. It also gave an IC80 (RAW264.7 [10]) greater than 10000 nM, a remaining at 2 h, 1 µM [11] of 83.3% and a half-life at 1 µM [12] of 60 min.
In the case of `CN1CCN(CCCOc2ccc(N3C(=O)S/C(=C\c4ccc(Oc5ccc(C#N)cc5)cc4)C3=O)cc2)CC1`, the inhibition [1] is reported as -0.38%, the IC50 [2] is reported as 347 nM and the Activity [3] is reported as “Non-Toxic”. For the same compound, the Activity (RAW264.7 [4]) was 16.53 ng/mL, the IC50 (RAW264.7 [5]) was greater than 10000 nM and the inhibition [6] was -4.47%. The IC50 (RAW264.7 [7]) was greater than 10000 nM, the IC50 [8] was 251 nM and the IC50 [9] was 575 nM. For the same compound, the IC80 (RAW264.7 [10]) was greater than 10000 nM, the remaining at 2 h, 1 µM [11] was 73.6% and the half-life at 1 µM [12] was 20 min.
